Data on 28 variants can be found in the RNAGym collection of RNA variant scans (doi:10.1126/science.aae0568).

The chains are these.
B1: tRNA (parent)
chain: GUUCCGUUGGCGUAAUGGUAACGCGUCUCCCUCCUAAGGAGAAGACUGCGGGUUCGAGUCCCGUACGGAACG

This sample holds only a part of the variants without activity.

The variants in this data set derive from B1. Description: yeast fitness relative to wild type (ratio to wild type); higher = fitter; tRNA-Arg(CCU), competitive growth, 37 C, YPD. The method, boiled down: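 Variants of the tRNA-Arg(CCU) gene, chemically synthesised with a 3% per-site mutation rate at 69 sites, were placed at the native genomic locus in Saccharomyces cerevisiae. The pooled strains were competed in YPD at 37°C for 24 hours in six parallel replicates. Gene amplicons from the start population and from each end population were read by 100-nucleotide paired-end sequencing. Darwinian fitness relative to wild type came from changes in genotype frequencies; genotypes needed ≥ 100 starting reads, and estimates < 0.5 were set to 0.5.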
On to C66A A69C, for which the yeast fitness stood at 0.665. To G67U A70G belongs 0.822; to G68C A70G, 0.897. For G68C A70U, the yeast fitness was found to be 0.899. Consider G67C A69C, for which the yeast fitness came to 0.651. For G67C A69G the value was 0.977. To C66U A69G belongs 0.801; to A69U A70G, 0.871. On to A69U A70U, for which the yeast fitness was 1.03. In the case of A69C, the yeast fitness was found to be 1.03.

Regarding A69U, the yeast fitness turned out to be 1.04. As to A69G, the yeast fitness was 0.982. In the case of C66U A70C, the yeast fitness came out at 0.895. For the variant G67C G68A, the yeast fitness amounted to 0.874.

Regarding G67A A69U, the yeast fitness was found to be 0.733. With G67A A69C, the yeast fitness is 0.877. For G67U A69G the value was 1.05.

Take C66U G67A: the yeast fitness stood at 0.841. For C66U G68C, the yeast fitness amounted to 0.779. In the case of A69G A70C, the yeast fitness turned out to be 0.896. As for A69G A70G, the yeast fitness turned out to be 1.02.

Take G67A A70G: the yeast fitness amounted to 0.917. In the case of G67A A70U, the yeast fitness was 0.938. For G68A A70G the value was 0.885; for G68A A69C, 0.766; for C66U, 0.968. Regarding C66G, the yeast fitness is 0.902. On to C66A A70G, for which the yeast fitness worked out at 0.764.
